Data taken from ChEMBL document CHEMBL4251664, “Biocompatible Boron-Containing Prodrugs of Belinostat for the Potential Treatment of Solid Tumors” (ACS Med Chem Lett, 2018).
Activity calls are given as the source filed them. The calls are words filed in the database; no cut-off is given here.

Experiments:
[1] = system: MCF7; test: Antitumor activity against human MCF7 cells implanted in ovariectomized nu/nu mouse assessed as tumor growth inhibition at 10 mg/kg, sc administered once daily for 22 days measured post last dose relative to control; assay type: functional; settings: 528 h, read-out: TGI
[2] = system: Mus musculus; test: Toxicity in ovariectomized nu/nu mouse implanted with human MCF7 cells assessed as effect on body weight at 10 mg/kg, sc administered once daily for 22 days; assay type: organism-based; settings: in vivo, 528 h
Outline: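 MCF-7 xenograft in mice, dosed 10 mg/kg/day by subcutaneous injection alongside a vehicle group. Treatment ran 22 days. Body weights were compared with the vehicle group, and tumour volume was measured over the same period. At the end, mice were sacrificed and tumours removed.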

[3] = system: MDA-MB-231; test: Prodrug conversion in human MDA-MB-231 cells assessed as (E)-4-((3-(3-(N-phenylsulfamoyl)phenyl)acrylamidooxy)methyl)phenylboronic acid level after 2 days by UHPLC-MS/MS analysis; assay type: ADME, cell-based; settings: mda-mb-231, 48 h
Outline: (§1)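 MDA-MB-231 or HeLa cells were incubated with the pinacol boronate prodrug, and culture medium was sampled daily from day 1 to day 6. The prodrug, boronic acid forms and belinostat were separated, identified and quantified by HPLC coupled to an Orbitrap mass spectrometer. Results are in ng/mL as mean ± SEM of triplicate experiments.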

[4] = system: MDA-MB-231; test: Prodrug conversion in human MDA-MB-231 cells assessed as (E)-4-((3-(3-(N-phenylsulfamoyl)phenyl)acrylamidooxy)methyl)phenylboronic acid level after 6 days by UHPLC-MS/MS analysis; assay type: ADME, cell-based; settings: mda-mb-231, 144 h; outline: as §1
[5] = system: MDA-MB-231; test: Prodrug conversion in human MDA-MB-231 cells assessed as belinostat level after 4 days by UHPLC-MS/MS analysis; assay type: ADME, cell-based; settings: mda-mb-231, 96 h; outline: as §1
[6] = system: MDA-MB-231; test: Prodrug conversion in human MDA-MB-231 cells assessed as belinostat level after 5 days by UHPLC-MS/MS analysis; assay type: ADME, cell-based; settings: mda-mb-231, 120 h; outline: as §1
[7] = system: HeLa; test: Prodrug conversion in human HeLa cells assessed as (E)-4-((3-(3-(N-phenylsulfamoyl)phenyl)acrylamidooxy)methyl)phenylboronic acid level after 5 days by UHPLC-MS/MS analysis; assay type: ADME, cell-based; settings: 120 h; outline: as §1
[8] = system: HeLa; test: Prodrug conversion in human HeLa cells assessed as belinostat level after 4 days by UHPLC-MS/MS analysis; assay type: ADME, cell-based; settings: 96 h; outline: as §1
[9] = system: HeLa; test: Prodrug conversion in human HeLa cells assessed as belinostat level after 6 days by UHPLC-MS/MS analysis; assay type: ADME, cell-based; settings: 144 h; outline: as §1
[10] = system: MCF7; test: Antitumor activity against human MCF7 cells implanted in ovariectomized nu/nu mouse assessed as tumor volume at 10 mg/kg, sc administered once daily for 22 days measured post last dose relative to control; assay type: functional
[11] = system: MDA-MB-231; test: Prodrug conversion in human MDA-MB-231 cells assessed as (E)-4-((3-(3-(N-phenylsulfamoyl)phenyl)acrylamidooxy)methyl)phenylboronic acid level after 4 days by UHPLC-MS/MS analysis; assay type: ADME, cell-based; settings: mda-mb-231, 96 h; outline: as §1
[12] = system: HeLa; test: Prodrug conversion in human HeLa cells assessed as (E)-4-((3-(3-(N-phenylsulfamoyl)phenyl)acrylamidooxy)methyl)phenylboronic acid level after 2 days by UHPLC-MS/MS analysis; assay type: ADME, cell-based; settings: 48 h; outline: as §1
[13] = system: MDA-MB-231; test: Prodrug conversion in human MDA-MB-231 cells assessed as belinostat level after 6 days by UHPLC-MS/MS analysis; assay type: ADME, cell-based; settings: mda-mb-231, 144 h; outline: as §1
[14] = system: A549; test: Antiproliferative activity against human A549 cells after 72 hrs by resazurin dye based fluorescence assay; assay type: functional, cell-based; settings: A549, 72 h
[15] = system: SK-MEL-28; test: Antiproliferative activity against human SK-MEL-28 cells after 72 hrs by resazurin dye based fluorescence assay; assay type: functional, cell-based; settings: SK-MEL-28, 72 h
[16] = molecular target: T1, Protein deacetylase HDAC6 (Homo sapiens, UniProt Q9UBN7); test: Inhibition of human HDAC6 using RHKK(Ac)AMC as substrate
T1 sequence (Q9UBN7 whole entry): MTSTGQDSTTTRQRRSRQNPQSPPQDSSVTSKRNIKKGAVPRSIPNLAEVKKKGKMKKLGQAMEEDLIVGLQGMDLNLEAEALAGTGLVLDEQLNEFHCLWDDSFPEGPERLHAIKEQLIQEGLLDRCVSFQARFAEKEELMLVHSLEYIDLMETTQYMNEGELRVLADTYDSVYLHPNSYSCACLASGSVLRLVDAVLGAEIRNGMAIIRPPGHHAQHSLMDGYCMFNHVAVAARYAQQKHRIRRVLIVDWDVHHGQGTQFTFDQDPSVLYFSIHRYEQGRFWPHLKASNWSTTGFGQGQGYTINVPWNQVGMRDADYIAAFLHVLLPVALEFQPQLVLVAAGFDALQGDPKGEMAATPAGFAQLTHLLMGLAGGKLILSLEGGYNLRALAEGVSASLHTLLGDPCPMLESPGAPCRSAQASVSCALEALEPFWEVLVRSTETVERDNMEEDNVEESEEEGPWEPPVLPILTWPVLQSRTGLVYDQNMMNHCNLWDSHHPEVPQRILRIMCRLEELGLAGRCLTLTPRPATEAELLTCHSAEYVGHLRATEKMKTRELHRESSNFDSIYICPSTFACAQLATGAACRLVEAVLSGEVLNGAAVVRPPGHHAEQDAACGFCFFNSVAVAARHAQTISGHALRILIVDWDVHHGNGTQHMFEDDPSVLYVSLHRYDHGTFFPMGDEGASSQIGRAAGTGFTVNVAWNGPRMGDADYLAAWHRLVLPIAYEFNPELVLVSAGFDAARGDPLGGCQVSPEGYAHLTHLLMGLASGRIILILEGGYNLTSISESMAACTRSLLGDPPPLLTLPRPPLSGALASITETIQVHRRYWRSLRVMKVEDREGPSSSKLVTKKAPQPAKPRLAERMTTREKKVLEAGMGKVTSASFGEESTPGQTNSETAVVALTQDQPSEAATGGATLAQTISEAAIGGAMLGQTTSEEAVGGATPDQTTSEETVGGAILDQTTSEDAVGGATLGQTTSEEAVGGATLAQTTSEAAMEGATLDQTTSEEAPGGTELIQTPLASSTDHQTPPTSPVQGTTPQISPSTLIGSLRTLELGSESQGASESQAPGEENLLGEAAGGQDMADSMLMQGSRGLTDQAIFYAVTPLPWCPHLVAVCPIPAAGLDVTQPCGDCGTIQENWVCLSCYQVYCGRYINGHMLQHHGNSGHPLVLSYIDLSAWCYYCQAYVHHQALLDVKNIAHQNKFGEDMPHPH

[17] = system: MDA-MB-231; test: Prodrug conversion in human MDA-MB-231 cells assessed as belinostat level after 3 days by UHPLC-MS/MS analysis; assay type: ADME, cell-based; settings: mda-mb-231, 72 h; outline: as §1
[18] = system: HeLa; test: Prodrug conversion in human HeLa cells assessed as (E)-4-((3-(3-(N-phenylsulfamoyl)phenyl)acrylamidooxy)methyl)phenylboronic acid level after 1 day by UHPLC-MS/MS analysis; assay type: ADME, cell-based; settings: 24 h; outline: as §1
[19] = system: HeLa; test: Prodrug conversion in human HeLa cells assessed as belinostat level after 1 day by UHPLC-MS/MS analysis; assay type: ADME, cell-based; settings: 24 h; outline: as §1
[20] = system: MCF7; test: Antitumor activity against human MCF7 cells implanted in ovariectomized nu/nu mouse assessed as tumor remission at 10 mg/kg, sc administered once daily for 22 days measured at 1 day interval for 3 weeks during compound dosing; assay type: functional, organism-based
[21] = system: HeLa; test: Prodrug conversion in human HeLa cells assessed as belinostat level after 5 days by UHPLC-MS/MS analysis; assay type: ADME, cell-based; settings: 120 h; outline: as §1

CC1(C)OB(c2ccc(CONC(=O)/C=C/c3cccc(S(=O)(=O)Nc4ccccc4)c3)cc2)OC1(C)C
inhibition in vivo at 10 mg/kg [1]: 85.4% | Activity [2]: Non-Toxic | Drug metabolism [3]: 268.5 ng/mL | Drug metabolism [4]: 130.9 ng/mL | Drug metabolism [5]: 19.8 ng/mL | Drug metabolism [6]: 28.5 ng/mL | Drug metabolism [7]: 82.7 ng/mL | Drug metabolism [8]: 7.8 ng/mL | Drug metabolism [9]: 3.8 ng/mL | T/C [10]: 14.6% | Drug metabolism [11]: 171.8 ng/mL | Drug metabolism [12]: 147.4 ng/mL | Drug metabolism [13]: 27.8 ng/mL | IC50 [14]: 453 nM | IC50 [15]: 678 nM | EC50 [16]: 20.2 µM | Drug metabolism [17]: 20.3 ng/mL | Drug metabolism [18]: 282.7 ng/mL | Drug metabolism [19]: 8.4 ng/mL | Activity [20]: Active | Drug metabolism [21]: 3.7 ng/mL
